Measured values published in ChEMBL document CHEMBL2046345, “Synthesis of Leubethanol derivatives and evaluation against Mycobacterium tuberculosis” (Bioorg Med Chem, 2012).
Values after ≈ are worked out from the molar mass of the structure shown.

What was measured:
[1] = Selectivity index, ratio of CC50 for african green monkey Vero cells to MIC for Mycobacterium tuberculosis H37Rv ATCC 27294; format: functional
Procedure, shortened: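 SI calculated as CC50 (Vero, MTT, 48 h) divided by MIC against H37Rv (MABA).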

[2] = Cytotoxicity against african green monkey Vero cells after 48 hrs by MTT assay; format: cell-based; conditions: chlorocebus sabaeus
Procedure, shortened: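 Vero cells grown in RPMI-1640 with 10% FBS, penicillin and streptomycin, 37 °C, 5% CO₂. Exposed to compound 500–0.5 µg/mL for 48 h, then MTT (4 mg/mL in PBS) for 3 h. Formazan dissolved in DMSO, absorbance read at 575 nm. CC50 = concentration inhibiting 50% viability by linear regression; rounded mean of three experiments.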

[3] = test system: Mycobacterium tuberculosis; experiment: Antimycobacterial activity against Mycobacterium tuberculosis H37Rv ATCC 27294 by MABA method; format: functional
Procedure, shortened: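 M. tuberculosis H37Rv (ATCC 27294), susceptible to all five first-line drugs, in modified Microplate Alamar Blue Assay. Two-fold serial dilutions were made in Middlebrook 7H9-OADC, 100–0.78 µg/mL, with 1:50 bacterial suspension (~6×10⁶ CFU/mL, McFarland 1). Incubation 37 °C, 5% CO₂, 5–7 days, then Alamar Blue plus 10% Tween-80, 24 h. MIC = first blue well, confirmed microscopically. Ethambutol was the reference; triplicate independent experiments.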

| Compound | Selectivity Index [1] | CC50 at 48 h [2] [µM] | MIC [3] [µM] |
| --- | --- | --- | --- |
| Cc1cc(O)c2c(c1)[C@H]([C@@H](C)CCC(N)C(C)(C)O)CC[C@H]2C (stereo partly specified) | 1.6 | 158 | 98 (≈ 31.3 µg/mL) |
| CC(C)=CCC[C@H](C)[C@@H]1CC[C@@H](C)c2c(OCc3ccc(Cl)cc3)cc(C)cc21 | – | – | > 200 |
| CC(C)=CCC[C@H](C)[C@@H]1CC[C@@H](C)c2c(OCCCCBr)cc(C)cc21 | – | – | > 200 |
| Cc1cc(O)c2c(c1)[C@H]([C@@H](C)CCCC(C)(C)O)CC[C@H]2C | – | – | 200 (≈ 60.9 µg/mL) |
| COc1cc(C)cc2c1[C@H](C)CC[C@H]2[C@@H](C)CCC=C(C)C [LEUBETHANOL METHYL ETHER] | – | – | > 200 |
| CCCCOc1cc(C)cc2c1[C@H](C)CC[C@H]2[C@@H](C)CCC=C(C)C | – | – | > 200 |
| CCCCCC(=O)Oc1cc(C)cc2c1[C@H](C)CC[C@H]2[C@@H](C)CCC=C(C)C [LEUBETHANYL HEXANOATE] | – | – | > 200 |
| CC(=O)Oc1cc(C)cc2c1[C@H](C)CC[C@H]2[C@@H](C)CCC=C(C)C [LEUBETHANYL ACETATE] | >22.6 | > 1100 | 48.7 |
| CC(C)=CCC[C@H](C)[C@@H]1CC[C@@H](C)c2c(OCc3ccc([N+](=O)[O-])cc3)cc(C)cc21 | – | – | > 200 |
| CC(C)=CCC[C@H](C)[C@@H]1CC[C@@H](C)c2c(OCCCCCCOc3cc(C)cc4c3[C@H](C)CC[C@H]4[C@@H](C)CCC=C(C)C)cc(C)cc21 | – | – | 190 (≈ 124 µg/mL) |
| CC[C@@H](CO)NCCN[C@@H](CC)CO [ETHAMBUTOL] | >67 | > 500 | 7.5 (≈ 1.53 µg/mL) |
| CC(C)=CCC[C@H](C)[C@@H]1CC[C@@H](C)c2c(O)cc(C)c(Cc3cc([N+](=O)[O-])cc([N+](=O)[O-])c3)c21 | >45 | > 770 | 17.2 (≈ 8.03 µg/mL) |
| C/C(C=O)=C\CC[C@H](C)[C@@H]1CC[C@@H](C)c2c(O)cc(C)cc21 | 4.5 | 116 | 25.8 (≈ 7.75 µg/mL) |
| CC(C)=CCC[C@H](C)[C@@H]1CC[C@@H](C)c2c(OCc3cc([N+](=O)[O-])cc([N+](=O)[O-])c3)cc(C)cc21 | – | – | > 200 |
| Cc1cc(O)c2c(c1)[C@H]([C@@H](C)CCCC(C)C)CC[C@H]2C | 6.3 | 192 | 30.3 (≈ 8.74 µg/mL) |
| Cc1cc(O)c2c(c1)[C@H]([C@@H](C)CCC1OC1(C)C)CC[C@H]2C (mixture of isomers) | 6.4 | 661 | 103 |
| Cc1cc(O)c2c(c1)[C@H]([C@@H](C)CCC(O)C(C)(C)N=[N+]=[N-])CC[C@H]2C (stereo partly specified) | 1.3 | 231 | 181 (≈ 62.5 µg/mL) |
| CC(C)=CCC[C@H](C)[C@@H]1CC[C@@H](C)c2c(OCCCCCCBr)cc(C)cc21 | – | – | > 200 |
| CC(C)=CCC[C@H](C)[C@@H]1CC[C@@H](C)c2c(OC(=O)c3ccc([N+](=O)[O-])cc3)cc(C)cc21 | – | – | > 200 |
| Cc1cc(O)c2c(c1)[C@H]([C@@H](C)CCC(N=[N+]=[N-])C(C)(C)O)CC[C@H]2C (stereo partly specified) | 1.4 | 127 | 90 (≈ 31.1 µg/mL) |
| Cc1cc(O)c2c(c1)[C@H]([C@@H](C)CCC(O)C(C)(C)N)CC[C@H]2C (stereo partly specified) | 1.4 | 141 | 98 (≈ 31.3 µg/mL) |
| C/C(=C\CC[C@H](C)[C@@H]1CC[C@@H](C)c2c(O)cc(C)cc21)CO | 5.1 | 132 | 25.8 (≈ 7.8 µg/mL) |
| CC(C)=CCC[C@H](C)[C@@H]1CC[C@@H](C)c2c(OCCCCOc3cc(C)cc4c3[C@H](C)CC[C@H]4[C@@H](C)CCC=C(C)C)cc(C)cc21 | – | – | 200 (≈ 125 µg/mL) |
| CC(C)=CCC[C@H](C)[C@@H]1CC[C@@H](C)c2c(OC(=O)c3ccco3)cc(C)cc21 | – | – | > 200 |
| CC(C)=CCC[C@H](C)[C@@H]1CC[C@@H](C)c2c(OC(=O)c3ccccc3)cc(C)cc21 [LEUBETHANYL BENZOATE] | – | – | > 200 |
| CC(C)=CCC[C@H](C)[C@@H]1CC[C@@H](C)c2c(O)cc(C)cc21 [LEUBETHANOL] | 4.9 | 123 | 25.1 (≈ 7.19 µg/mL) |
| CCCCCCOc1cc(C)cc2c1[C@H](C)CC[C@H]2[C@@H](C)CCC=C(C)C | – | – | > 200 |
